Screens (PubChem)
Compounds with a hit are over-represented: about 2.3% of the library has one in this group of screens.
OXTR ag = activates the human oxytocin receptor; CHO-OTR cells, Fluo-8 calcium fluorescence; normalized: DMSO 0%, oxytocin 100%; activation, % at 3 µM; 0.32% of 320,000 active; AID 2435;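 active = activation above the mean of all tested compounds plus 3 SD, cutoff set per screening run, cut at about 20% in these data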;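 note: peak over basal fluorescence ratio from a 100 s FLIPR kinetic read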
Target sequence (P30559 whole entry, looked up): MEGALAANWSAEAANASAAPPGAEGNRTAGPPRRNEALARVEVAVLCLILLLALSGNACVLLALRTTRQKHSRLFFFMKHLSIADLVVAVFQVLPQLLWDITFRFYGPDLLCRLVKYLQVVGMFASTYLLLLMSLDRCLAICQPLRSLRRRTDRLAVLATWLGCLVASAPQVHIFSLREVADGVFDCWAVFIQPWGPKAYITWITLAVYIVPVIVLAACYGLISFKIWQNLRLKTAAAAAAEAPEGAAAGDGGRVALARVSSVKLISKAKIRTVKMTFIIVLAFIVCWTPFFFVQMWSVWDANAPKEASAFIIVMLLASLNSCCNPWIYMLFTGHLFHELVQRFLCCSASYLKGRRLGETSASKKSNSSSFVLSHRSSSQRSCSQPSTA
OXTR potentiator = potentiators of human oxytocin receptor; P30559; CHO-OTR cells, Fluo-8 calcium fluorescence, potentiator mode; 0% = oxytocin EC15, 100% = EC100; activation, % at 3 µM; 0.061% of 320,000 active;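 active = activation above that plate's cutoff, the mean activation of tested compounds plus 3 SD, cut at about 6.6% in these data, passing the limit was not always enough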
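test system = CHO-OTR cells, human receptor | compound = single-point 3.0 µM | schedule = 6 min compound pre-incubation at room temperature, 100 s kinetic read | signal = Fluo-8 no-wash calcium dye fluorescence, excitation 470-495 nm, emission 515-575 nm | repeats = single well per compound, singlicate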
V1R ag counter = counter-screen for oxytocin receptor agonists: human V1a receptor agonists. P37288. CHO-V1R cells, Fluo-8 calcium fluorescence, agonist mode; 0% DMSO, 100% 3 nM vasopressin. activation, % at 3 µM. 0.25% of 320,000 active. AID 2797;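 active = activation above the mean activation of all tested compounds plus 3 SD, per screening run, cut at about 20% in these data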;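 note: signal is peak over basal fluorescence ratio across a 100 second FLIPR read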
TAAR1 ag = human TAAR1 agonism | Q96RJ0 | CHO RD-HGA16 TAAR1, Fluo-8 calcium fluorescence; vehicle wells 0%, saturating PEA agonist 100% | activation, % at 3 µM | 0.99% of 360,000 active | AID 624467;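 active = activation above the mean activation of all test compounds in the run plus 3 SD, cut at about 38% in these data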
Target sequence (Q96RJ0 whole entry, looked up): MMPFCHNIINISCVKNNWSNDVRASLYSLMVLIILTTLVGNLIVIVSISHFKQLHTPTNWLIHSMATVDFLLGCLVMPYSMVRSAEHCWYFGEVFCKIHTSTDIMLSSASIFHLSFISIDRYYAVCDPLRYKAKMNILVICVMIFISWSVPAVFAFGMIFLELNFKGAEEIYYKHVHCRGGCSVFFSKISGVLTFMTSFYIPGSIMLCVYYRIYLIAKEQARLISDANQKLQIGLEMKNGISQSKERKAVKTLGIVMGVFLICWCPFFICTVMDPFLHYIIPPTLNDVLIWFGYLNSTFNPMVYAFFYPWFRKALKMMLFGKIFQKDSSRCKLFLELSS
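Test system: RD-HGA16 (CHO) cells co-expressing Gα16 and hTAAR1; dosing: one-point dosing at 3 µM (nominal); timing: 17-24 h seeding, 75 min 37 °C dye, 30 min RT; signal: kinetic Fluo-8 calcium fluorescence; read-out basis: % activation relative to PEA EC100 response; controls: DMSO and PEA EC100; replicates: n 1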
TAAR1 antagonist = antagonists of human TAAR1; Q96RJ0; CHO RD-HGA16 TAAR1, Fluo-8 calcium fluorescence, antagonist; inhibition, % at 3 µM; 1.5% of 360,000 active; AID 624466;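 active = inhibition above a per-plate cutoff, the mean inhibition of test compounds on that plate plus 3 SD, cut at about 49% in these data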
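Test system – hTAAR1-expressing CHO RD-HGA16 cells, Gα16-coupled · Also added – β-PEA at EC80 concentration, post-compound challenge · Compound – 3 µM, single point · Incubation – dye loading 75 min at 37 °C, then 30 min room temperature · Measured by – Fluo-8 intracellular calcium dye fluorescence, real-time kinetic reads · Benchmarks – vehicle and agonist controls · Replicates – singlicate, one well per test compound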
TAAR1 ag confirm = human TAAR1 agonism, confirmed. shares compounds with TAAR1 ag. CHO RD-HGA16 TAAR1, Fluo-8 calcium fluorescence; scaled: DMSO 0%, maximal phenethylamine 100%. activation, % at 3 µM. 82% of 2,400 active. AID 651783;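 active = activation above a cutoff set at the run's mean compound activation plus 3 SD, cut at about 39% in these data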
Ga16 nonsel ag = nonselective agonist in parental cells, TAAR1 agonist counter-screen; shares compounds with TAAR1 ag; CHO-Ga16 parental, Fluo-8 calcium fluorescence; normalized to maximal ATP response, DMSO zero; activation, % at 3 µM; 50% of 2,400 active; AID 651787;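 active = activation above the run cutoff, the mean activation over all tested wells plus 3 SD, cut at about 12% in these data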
TAAR1 desens = counter-screen for human TAAR1 agonists: agonists that desensitize TAAR1 | shares compounds with TAAR1 ag | CHO RD-HGA16 hTAAR1, Fluo-8 calcium, beta-PEA response inhibition | inhibition, % at 3 µM | 46% of 2,400 active | AID 651951;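 active = inhibition above the run cutoff, the mean inhibition of all test compounds plus 3 SD, cut at about 49% in these data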;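 note: beta-PEA stimulus applied at its EC80; loss of beta-PEA calcium signal after compound pretreatment read as receptor desensitization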
Ga16 antag count = nonselective Ga16 antagonist in TAAR1 agonist counter-screen; shares compounds with TAAR1 ag; inhibition, % at 3 µM; AID 651952; CHO-Ga16 ATP-induced calcium, Fluo-8 fluorescence; 39% of 2,400 active;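 active = inhibition above the plate's mean compound inhibition plus 3 SD, computed per plate, cut at about 22% in these data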
Of the large screens only hits and unclear results are named; the others gave an inactive call (follow-up assays come after a bar, where shown).

CCc1ccc(C2c3[nH]c4ccccc4c3CCN2C(=O)c2cc(C)nn2C)cc1 (centres undefined)	none
Cc1cccc(C)c1Cn1c(C)c(C(=O)NCc2ccc([N+](=O)[O-])cc2)sc1=O	TAAR1 ag 62, TAAR1 antagonist 49 (no result: OXTR ag, OXTR potentiator, V1R ag counter) | TAAR1 ag confirm 47 | Ga16 nonsel ag 29 | TAAR1 desens 53 | Ga16 antag count 41
Cc1c(C(=O)NCc2ccc([N+](=O)[O-])cc2)sc(=O)n1Cc1ccc2c(c1)OCO2	TAAR1 ag 104.5, TAAR1 antagonist 74.3 (no result: OXTR ag, OXTR potentiator, V1R ag counter) | TAAR1 ag confirm 106.1 | Ga16 nonsel ag 62.7 | TAAR1 desens 81.1 | Ga16 antag count 48.7
O=C(CCCn1c(=S)[nH]c2cc3c(cc2c1=O)OCO3)NCCc1ccccc1Cl	TAAR1 ag 52 | TAAR1 ag confirm inactive | Ga16 nonsel ag inactive | TAAR1 desens inactive | Ga16 antag count inactive
O=C(NCc1ccco1)c1sc(=S)n2c1[nH]c(=O)c1ccccc12	OXTR ag 24.2, V1R ag counter 21.1, TAAR1 ag 75.2 | TAAR1 ag confirm 38.1 | Ga16 nonsel ag 23.2 | TAAR1 desens inactive | Ga16 antag count inactive
Cc1cccc(C)c1NC(=O)CCCCCC1NC(=O)NC1C (centres undefined)	none
CC1CCCCN1C(=S)NCCc1ccccc1 (centres undefined)	TAAR1 ag 47 | TAAR1 ag confirm inactive | Ga16 nonsel ag inactive | TAAR1 desens inactive | Ga16 antag count inactive
Cc1ccnc(NC(=O)CNC(=O)C23CC4CC(CC(C4)C2)C3)c1	none
N#Cc1ccc(C(=O)N2CCN(S(=O)(=O)c3ccc(Cl)s3)CC2)cc1	none
O=C(N[C@@H](Cc1cccnc1)C(=O)N1CCC[C@H]1C(=O)NCCc1ccccc1Cl)C1CCCC1	TAAR1 ag 80, TAAR1 antagonist 73 (no result: OXTR ag, OXTR potentiator, V1R ag counter) | TAAR1 ag confirm 80 | Ga16 nonsel ag inactive | TAAR1 desens 86 | Ga16 antag count inactive
O=C(COc1cccnc1[N+](=O)[O-])N1CCc2ccccc2C1	none
COc1ccc(C(OCC(O)CNCCc2ccccc2)c2ccc(OC)cc2)cc1 (centres undefined)	TAAR1 ag 104.5, TAAR1 antagonist 96.9 (no result: OXTR ag, OXTR potentiator, V1R ag counter) | TAAR1 ag confirm 104.2 | Ga16 nonsel ag 17.5 | TAAR1 desens 100.8 | Ga16 antag count 27.5
O=c1c2ccccc2c(C=Nc2cccc(O)c2)c(O)n1-c1ccc2c(c1)OCO2	TAAR1 ag 62 | TAAR1 ag confirm 82 | Ga16 nonsel ag 41 | TAAR1 desens 67 | Ga16 antag count 26
Cc1c(C(=O)NCc2ccc(F)cc2)oc2ccc(S(=O)(=O)N3CCOCC3)cc12	none
CC(=O)c1ccc(N/C=C/C(=O)c2ccc(Br)cc2)cc1	none
Cc1ccc(OCCCCN2CCCCC2)cc1	none (no result: OXTR ag, OXTR potentiator, V1R ag counter)
Cc1cc(=O)[nH]c(Nc2cccc(F)c2)n1	TAAR1 ag 51 | TAAR1 ag confirm 81 | Ga16 nonsel ag inactive | TAAR1 desens inactive | Ga16 antag count inactive
O=C(CCCCCn1c(=S)[nH]c2ccc(N3CCOCC3)cc2c1=O)NCCc1ccccc1	TAAR1 ag 55 | TAAR1 ag confirm 70 | Ga16 nonsel ag inactive | TAAR1 desens inactive | Ga16 antag count inactive
O=S1(=O)N[C@@H](Cc2ccccc2)COc2cc(N3CCOCC3)ccc21	none (no result: OXTR ag, OXTR potentiator, V1R ag counter)
Cc1ccccc1N(C(=O)c1snc(C(N)=O)c1N)C(C)C(=O)NC1CCCCC1 (centres undefined)	none
COc1cc(-c2noc(C)c2-c2ccc(N(C)C)nc2)cc(OC)c1OC	OXTR ag 36, V1R ag counter 34, TAAR1 ag 96, TAAR1 antagonist 54 | TAAR1 ag confirm 84 | Ga16 nonsel ag 48 | TAAR1 desens 54 | Ga16 antag count 31
c1ccc(CCNCc2cccs2)nc1	TAAR1 ag 52 (no result: OXTR ag, OXTR potentiator, V1R ag counter) | TAAR1 ag confirm 66 | Ga16 nonsel ag inactive | TAAR1 desens inactive | Ga16 antag count inactive
O=C(/C=C/c1ccc(O)c([N+](=O)[O-])c1)c1ccc2ccccc2c1	TAAR1 ag 65.7 | TAAR1 ag confirm inactive | Ga16 nonsel ag 38.0 | TAAR1 desens inactive | Ga16 antag count inactive
COc1ccc(NC(=O)c2cc(-c3cc(Cl)ccc3O)n[nH]2)c(OC)c1	none
COc1cccc(C(=O)N[C@@H](Cc2cccnc2)C(=O)N2CCC[C@H]2C(=O)NCCc2ccccc2Cl)c1	TAAR1 ag 67, TAAR1 antagonist 71 (no result: OXTR ag, OXTR potentiator, V1R ag counter) | TAAR1 ag confirm 83 | Ga16 nonsel ag inactive | TAAR1 desens 93 | Ga16 antag count inactive
COc1ccc(/C=N/NS(=O)(=O)c2ccc(F)cc2)cc1COc1cc(F)ccc1[N+](=O)[O-]	none
Cc1cc(=O)oc2c3c(cc(OCC(=O)NC4CC4)c12)OC(C)(C)CC3	none
OC(CNC1CCCc2ccccc21)COc1ccc2ccccc2c1 (centres undefined)	TAAR1 ag 69 | TAAR1 ag confirm 100 | Ga16 nonsel ag 28 | TAAR1 desens 70 | Ga16 antag count 31
O=C(NNC(=O)c1ccc(Cl)c(Cl)c1)c1ccncc1	none
CN(CCO)C(=O)c1nc[nH]c1C(=O)N1CCN(c2ccccc2)CC1	none (no result: OXTR ag, OXTR potentiator, V1R ag counter)
O=C(Cc1ccccc1)NNc1c2ccccc2nc2ccccc12	none
O=C1CC(c2ccccc2)CC(O)=C1C=NCCc1ccccc1 (centres undefined)	TAAR1 ag 67 | TAAR1 ag confirm 72 | Ga16 nonsel ag inactive | TAAR1 desens inactive | Ga16 antag count inactive
CC[C@H](CO)Nc1nc(Nc2cccc(Cl)c2)c2ncn(C(C)C)c2n1	none
O=C(CNC(=O)c1ccccc1Br)N/N=C/c1ccccc1O	TAAR1 ag 47 | TAAR1 ag confirm 67 | Ga16 nonsel ag inactive | TAAR1 desens inactive | Ga16 antag count inactive
CC1CCc2nc3ccc(S(=O)(=O)N4CCC(C(=O)N5CCCCCC5)CC4)cc3c(C(=O)O)c2C1 (centres undefined)	none
Cn1c(=O)c(NCCc2ccccc2)c2c3c(cccc31)C(=O)c1ccccc1-2	OXTR ag 213, V1R ag counter 279, TAAR1 ag 407, TAAR1 antagonist 104 | TAAR1 ag confirm 346 | Ga16 nonsel ag 305 | TAAR1 desens 103 | Ga16 antag count 95
